Tests used:
[1] = test system: xenografted HCT116 p53^+/+ tumors; assay: In vivo antitumor activity in colon cancer xenograft model; set-up: species or system BALB/c nude mice; details: for amounts of apoptotic cells in xenograft tumors (TUNEL assay): compared to the control, Figure 6E
Summary of the method: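 Nude mice carried subcutaneous HCT116 p53+/+ xenografts in the right flank. They were randomised into groups of n = 6 and dosed every other day on days 1, 3, 5, 7, 9, 11 and 13. Test compounds and Nutlin-3 were given at 3 mg/kg, doxorubicin at 1.5 mg/kg, and PBS served as control. Tumors were excised on day 13 for H&E and TUNEL staining (×200). Mean ± s.e., n = 5.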

[2] = In vivo safety evaluation during and after anticancer treatment; set-up: species or system mice
Summary of the method: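 Xenograft-bearing nude mice were treated with test compound or doxorubicin control over a 13-day regimen. During and after treatment, blood counts (WBC, RBC, thrombocytes), liver weight, serum ALT and AST, and CRE and BUN were determined. A hospital clinical laboratory ran these by standard procedures. Liver and kidney sections were H&E stained. Mean ± s.e., t-test.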

[3] = test system: p53 and p21 expression; assay: Western blot analysis of p53 and p21; format: cell-based; details: PSP-^DPMI 200 nM, Nutlin3 5 μM, 24 h, p53 in HCT116 p53^+/+, MCF7, A375, p21 in HCT116 p53^+/+, vs PSP, PBS control
[4] = test system: HCT116 p53^+/+ cells; assay: Cell cycle distribution; format: cell-based; details: 200 nM PSP-^DPMI, 5 μM Nutlin3, 24 h
[5] = clinical trial in liposarcoma; cited from earlier work

SMILES | amounts of apoptotic cells in xenograft tumors (TUNEL assay) [1] | tumor pathomorphology (H&E) ([1]; tumors isolated on day 13, Figure 6C) | blood cell counts (WBCs, thrombocyte, RBCs) ([2]; Figure 8B–D) | kidney function and histology (CRE, BUN, H&E) ([2]; Figure 8I–K) | spleen health ([2]; Figure S15) | body weight ([2]; after a 13-day administration, Figure S14) | liver weight ([2]; compared to healthy mice, Figure 8E) | levels of liver enzymes ALT and AST ([2]; serum, compared to control or healthy mice, Figure 8F,G) | expression of p53 or p21 [3] | cell cycle effect [4] | adverse events in patients [5]
COc1cccc2c1C(=O)c1c(O)c3c(c(O)c1C2=O)C[C@@](O)(C(=O)CO)C[C@@H]3O[C@H]1C[C@H](N)[C@H](O)[C@H](C)O1 [DOX, doxorubicin] | significantly increased | misshapen tumors and cells | a certain level of leukopenia and thrombopenia | symptoms of glomerular lesions | serious spleen failure | significant decrease of body weight | decreased liver weight | aberrant levels |  |  | 
COc1ccc(C2=N[C@@H](c3ccc(Cl)cc3)[C@@H](c3ccc(Cl)cc3)N2C(=O)N2CCNC(=O)C2)c(OC(C)C)c1 [Nutlin3] | significantly increased |  |  |  |  |  |  |  | significantly increased the expression of p53 or p21 | arrest in G0/G1 phase | 
CCOc1cc(C(C)(C)C)ccc1C1=N[C@@](C)(c2ccc(Cl)cc2)[C@@](C)(c2ccc(Cl)cc2)N1C(=O)N1CCN(CCCS(C)(=O)=O)CC1 [RG7112] |  |  |  |  |  |  |  |  |  |  | thrombocytopenia and neutropenia have been seen in many patients
